Laboratory results as given in ChEMBL document CHEMBL1122504, “Heterocyclic Quinones. 4. A new highly cytotoxic drug: 6,7-bis(1-aziridinyl)-5,8-quinazolinedione” (1983).
“And” between values parts separate entries of the source, which are not always exact repeats. Identical values can stand only once.

Experiments:
[1] = system: B16; assay: Number of survivors of B16 melanocarcinoma cell line on day 5/ number of treated mice at a dose of 1 ip injection of 5 mg/kg on Q01Dx01 treatment schedule; 09/10; assay type: functional, Mus musculus; details: route intraperitoneal
[2] = system: B16; assay: Median survival time of […] melanocarcinoma cell line after a dose of 2.5 mg/kg administered intraperitoneally on Q01Dx01 treatment schedule; assay type: functional, Mus musculus; details: route intraperitoneal
Procedure, shortened: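 B16 melanocarcinoma: C57Bl/6 mice implanted sc with cell suspension on day 0; single ip dose in 0.15 M NaCl saline given on day 1. Median survival time was recorded in days, with toxicity taken as survivors on day 5. T/C% = treated MST/control MST × 100; >125% is considered significant.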

[3] = system: L1210; assay: MST of treated animal over control when administered at a dose of 5 mg/kg intraperitoneally on Q01Dx09 treatment schedule in L1210 cell lines; assay type: functional, Mus musculus; details: route intraperitoneal
Procedure, shortened: (§1)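 L1210 leukaemia: DBA/2 mice inoculated ip with 10^5 cells on day 0, with ip drug in 0.15 M NaCl saline on the stated schedule. The read-out was median survival time in days, with toxicity taken as survivors on day 5. T/C% = treated MST/control MST × 100; >125% is considered significant.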

[4] = system: L1210; assay: MST of treated animal over control when administered at a dose of 10 mg/kg intraperitoneally on Q01Dx02 treatment schedule in L1210 cell lines; assay type: functional, Mus musculus; details: route intraperitoneal; procedure, shortened: as §1
[5] = system: L1210; assay: MST of treated animal over control when administered at a dose of 10 mg/kg intraperitoneally on Q01Dx05 treatment schedule in L1210 cell lines; assay type: functional, Mus musculus; details: route intraperitoneal; procedure, shortened: as §1
[6] = system: L1210; assay: MST of treated animal over control when administered at a dose of 2.5 mg/kg intraperitoneally on Q01Dx09 treatment schedule in L1210 cell lines; assay type: functional, Mus musculus; details: route intraperitoneal; procedure, shortened: as §1
[7] = system: L1210; assay: Median survival time of L1210 cell line after a dose of 10 mg/kg administered intraperitoneally on Q01Dx05 treatment schedule; assay type: functional, Mus musculus; details: route intraperitoneal; procedure, shortened: as §1
[8] = system: L1210; assay: Median survival time of L1210 cell line after a dose of 15 mg/kg administered intraperitoneally on Q01Dx02 treatment schedule; assay type: functional, Mus musculus; details: route intraperitoneal; procedure, shortened: as §1
[9] = system: L1210; assay: Number of survivors of L1210 cell line on day 5/ number of treated mice at a dose of 1 i.p. injection of 20 mg/kg on Q01Dx01 treatment schedule; 10/10; assay type: functional, Mus musculus; details: route intraperitoneal
[10] = system: L1210; assay: Number of survivors of L1210 cell line on day 5/ number of treated mice at a dose of 2 ip injection of 15 mg/kg on Q01Dx02 treatment schedule; 10/10; assay type: functional, Mus musculus; details: route intraperitoneal
[11] = system: P388; assay: Number of survivors of P388 lymphocytic leukemia cell line on day 5/ number of treated mice at a dose of 7po injection of 15 mg/kg on Q01Dx07 treatment schedule; 10/10; assay type: functional, Mus musculus
[12] = system: P388; assay: MST of treated animal over control when administered at a dose of 10 mg/kg intraperitoneally on Q01Dx01 treatment schedule; assay type: functional, Mus musculus; details: route intraperitoneal
Procedure, shortened: (§2)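 P388 leukaemia: DBA/2 mice inoculated with 10^6 cells on day 0; treatment began day 1 at the stated route and schedule. Drug was dissolved in 0.15 M NaCl saline. The read-out was median survival time (MST, days), with toxicity taken as survivors on day 5. T/C% = treated MST/control MST × 100; ≥125% is considered significant.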

[13] = system: P388; assay: MST of treated animal over control when administered at a dose of 10 mg/kg perorally on Q01Dx07 treatment schedule; assay type: functional, Mus musculus; details: route oral; procedure, shortened: as §2
[14] = system: P388; assay: MST of treated animal over control when administered at a dose of 15 mg/kg intravenously on Q01Dx01 treatment schedule; assay type: functional, Mus musculus; details: route intravenous; procedure, shortened: as §2
[15] = system: P388; assay: MST of treated animal over control when administered at a dose of 2.5 mg/kg intraperitoneally on Q01Dx09 treatment schedule; assay type: functional, Mus musculus; details: route intraperitoneal; procedure, shortened: as §2
[16] = system: P388; assay: MST of treated animal over control when administered at a dose of 20 mg/kg intraperitoneally on Q01Dx01 treatment schedule; assay type: functional, Mus musculus; details: route intraperitoneal; procedure, shortened: as §2
[17] = system: P388; assay: Number of survivors of P388 lymphocytic leukemia cell line on day 5/ number of treated mice at a dose of 1 i.v. injection of 15 mg/kg on Q01Dx01 treatment schedule; 5/10; assay type: functional, Mus musculus; details: route intravenous
[18] = system: P388; assay: Number of survivors of P388 lymphocytic leukemia cell line on day 5/ number of treated mice at a dose of 1 i.v. injection of 2.5 mg/kg on Q01Dx01 treatment schedule; 9/10; assay type: functional, Mus musculus; details: route intravenous
[19] = system: P388; assay: Number of survivors of P388 lymphocytic leukemia cell line on day 5/ number of treated mice at a dose of 9 ip injection of 5 mg/kg on Q01Dx09 treatment schedule; 10/10; assay type: functional, Mus musculus; details: route intraperitoneal
[20] = system: P388; assay: Median survival time of P388 lymphocytic leukemia cell line after a dose of 10 mg/kg administered intraperitoneally on Q01Dx05 treatment schedule; assay type: functional, Mus musculus; details: route intraperitoneal; procedure, shortened: as §2
[21] = system: P388; assay: Median survival time of P388 lymphocytic leukemia cell line after a dose of 2.5 mg/kg administered intraperitoneally on Q01Dx09 treatment schedule; assay type: functional, Mus musculus; details: route intraperitoneal; procedure, shortened: as §2
[22] = system: P388; assay: Median survival time of P388 lymphocytic leukemia cell line after a dose of 20 mg/kg administered intraperitoneally on Q01Dx01 treatment schedule; assay type: functional, Mus musculus; details: route intraperitoneal; procedure, shortened: as §2
[23] = system: P388; assay: Median survival time of P388 lymphocytic leukemia cell line after a dose of 5 mg/kg administered intraperitoneally on Q01Dx09 treatment schedule; assay type: functional, Mus musculus; details: route intraperitoneal; procedure, shortened: as §2
[24] = system: P388; assay: Median survival time of P388 lymphocytic leukemia cell line after a dose of 15 mg/kg administered intravenously on Q01Dx01 treatment schedule; assay type: functional, Mus musculus; details: route intravenous; procedure, shortened: as §2
[25] = system: P388; assay: Median survival time of P388 lymphocytic leukemia cell line after a dose of 15 mg/kg administered perorally on Q01Dx07 treatment schedule; assay type: functional, Mus musculus; details: route oral; procedure, shortened: as §2
[26] = system: Salmonella typhimurium; assay: Mutagenesis test was performed at 0.3 uM concentration in Salmonella Typhimurium TA 98; assay type: functional, Salmonella enterica subsp. enterica serovar Typhimurium
Procedure, shortened: (§3)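 Salmonella typhimurium his auxotrophs TA98 and TA100 were tested by liquid suspension without metabolic activation. Overnight Oxoid nutrient broth cultures were subcultured, grown 2 h, then exposed to drug for 5 h. Cells were washed, resuspended to A650 2.50, and plated in top agar (0.6% agar, 0.6% NaCl). His+ revertants per plate were counted after 48 h at 37 °C; values are means of three assays.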

[27] = system: Salmonella typhimurium; assay: Mutagenesis test was performed at 0.7 uM concentration in Salmonella Typhimurium TA 100; assay type: functional, Salmonella enterica subsp. enterica serovar Typhimurium; procedure, shortened: as §3
[28] = system: Salmonella typhimurium; assay: Mutagenesis test was performed at 10 uM concentration in Salmonella Typhimurium TA 100; assay type: functional, Salmonella enterica subsp. enterica serovar Typhimurium; procedure, shortened: as §3
[29] = system: Salmonella typhimurium; assay: Mutagenesis test was performed at 20 uM concentration in Salmonella Typhimurium TA 98; assay type: functional, Salmonella enterica subsp. enterica serovar Typhimurium; procedure, shortened: as §3
[30] = system: Salmonella typhimurium; assay: Mutagenesis test was performed at 4 uM concentration in Salmonella Typhimurium TA 100; assay type: functional, Salmonella enterica subsp. enterica serovar Typhimurium; procedure, shortened: as §3
[31] = system: Salmonella typhimurium; assay: Mutagenesis test was performed at 4 uM concentration in Salmonella Typhimurium TA 98; assay type: functional, Salmonella enterica subsp. enterica serovar Typhimurium; procedure, shortened: as §3
[32] = system: Sarcoma-180; assay: MST of treated animal over control when administered at a dose of 10 mg/kg intraperitoneally on Q01Dx01 treatment schedule in sarcoma 180 cell lines; assay type: functional, Mus musculus; details: route intraperitoneal
Procedure, shortened: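 Sarcoma 180: Swiss mice inoculated ip with 10^6 cells on day 0, with single ip injection of drug in 0.15 M NaCl saline. Median survival time was recorded in days, with toxicity taken as survivors on day 5. T/C% = treated MST/control MST × 100; >125% is considered significant.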

`O=C1C(N2CC2)=C(N2CC2)C(=O)c2ncncc21` was tested, and the “Toxicity Survivors” value [1] was 9, the MST [2] was 15.7 days and the T/C [3] was 109%. The T/C [4] was 104%, the T/C [5] was 69% and the T/C [6] was 109%. For the same molecule, the MST [7] was 9.1 days, the MST [8] was 9 days and the “Toxicity Survivors” value [9] was 10. For the same molecule, the “Toxicity Survivors” value [10] was 10, the “Toxicity Survivors” value [11] was 10 and the T/C [12] was 118%. The T/C [13] was 100%, the T/C [14] was 139% and 114% and the T/C [15] was 128%. For the same molecule, the T/C [16] was 134%, the “Toxicity Survivors” value [17] was 5 and the “Toxicity Survivors” value [18] was 9. For the same molecule, the “Toxicity Survivors” value [19] was 10, the MST [20] was 10.4 days and the MST [21] was 10.4 days. It also gave an MST [22] of 9.5 days, an MST [23] of 10.4 days and an MST [24] of 10.4 days. The MST [25] was 7.6 days, the Revertants/plate [26] was 84 and the Revertants/plate [27] was 94. For the same molecule, the Revertants/plate [28] was 97, the Revertants/plate [29] was 98 and the Revertants/plate [30] was 87. For the same molecule, the Revertants/plate [31] was 81 and the T/C [32] was 109%.
